Laboratory results: ChEMBL document CHEMBL3112517, “Identification of dihydrostilbenes in Pholidota chinensis as a new scaffold for GABAA receptor modulators” (Bioorg Med Chem, 2014)
Active and inactive are the calls of the source. No cut-off for these calls is given here.

Columns and labels:
Format in all cases: cell-based
Rattus norvegicus [1] = species: Rattus norvegicus; assay: Allosteric modulation of rat GABAA alpha1beta2gamma2S receptor expressed in Xenopus laevis oocytes assessed as potentiation of GABA-induced chloride ion current at holding potential -70 mV at 100 uM by two-microelectrode voltage clamp assay relative to GABA-treated control
In short: (§1)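 Stage V–VI Xenopus laevis oocytes were injected with 50 nL of rat α1, β2 and γ2S cRNA mixed 1:1:10 (about 300–3000 pg/nL per subunit), stored at 18 °C in ND96, and recorded on days 1–5. Two-electrode clamp was at −70 mV in pH 7.4 HEPES bath. Compound was applied by fast perfusion with GABA EC3–10, in 1% DMSO final. Enhancement = I(GABA+Comp)/IGABA − 1.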

Rattus norvegicus [2] = species: Rattus norvegicus; assay: Modulation of rat GABAA alpha1beta2gamma2S receptor expressed in Xenopus laevis oocytes assessed as potentiation of EC5 to 10 GABA-induced chloride ion current at holding potential -70 mV at 1 uM by two-microelectrode voltage clamp assay relative to GABA-treated control
In short: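 Stage V–VI oocytes injected with rat α1, β2 and γ2S cRNAs (1:1:10), kept at 18 °C in ND96 and recorded 1–5 days later at −70 mV. Bath: 90 mM NaCl, 1 mM KCl, 1 mM MgCl2, 1 mM CaCl2, 5 mM HEPES, pH 7.4. Compound from 100 mM DMSO stock co-applied with GABA EC3–10 by fast perfusion, final DMSO 1%. Enhancement = I(GABA+comp)/IGABA − 1.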

Rattus norvegicus [3] = species: Rattus norvegicus; assay: (§2) Allosteric modulation of rat GABAA alpha1beta2gamma2S receptor expressed in Xenopus laevis oocytes assessed as potentiation of EC3 to 10 GABA-induced chloride ion current at holding potential -70 mV by two-microelectrode voltage clamp assay; in short: as §1
[4] = as §2; in short: as §1
Rattus norvegicus [5] = species: Rattus norvegicus; assay: Agonist activity rat GABAA alpha1beta2gamma2S receptor expressed in Xenopus laevis oocytes assessed as potentiation of GABA-induced chloride ion current at holding potential -70 mV at <100 uM compound treated prior to GABA challenge by two-microelectrode voltage clamp assay
Rattus norvegicus [6] = species: Rattus norvegicus; assay: Allosteric modulation of rat GABAA alpha1beta2gamma2S receptor expressed in Xenopus laevis oocytes assessed as potentiation of EC3 to 10 GABA-induced chloride ion current at holding potential -70 mV at 500 uM by two-microelectrode voltage clamp assay relative to GABA-treated control; in short: as §1
Rattus norvegicus [7] = species: Rattus norvegicus; assay: Allosteric modulation of rat GABAA alpha1beta2gamma2S receptor expressed in Xenopus laevis oocytes assessed as potentiation of EC3 to 10 GABA-induced chloride ion current at holding potential -70 mV at 1 to 300 uM by two-microelectrode voltage clamp assay relative to GABA-treated control; in short: as §1

C(=C(c1ccccc1)c1ccccc1)c1ccccc1
Activity (Rattus norvegicus [1]): -7.3%

COc1cc(/C=C/c2ccc(OC)c(OC)c2)cc(OC)c1
Activity (Rattus norvegicus [1]): 101%

COc1ccc(/C=C/c2ccc(OC)cc2)cc1
Activity (Rattus norvegicus [1]): -24.8%

Oc1ccc(/C=C/c2cc(O)cc(O)c2)cc1
Activity (Rattus norvegicus [1]): 122%

COc1ccc(CCc2ccccc2F)cc1
Activity (Rattus norvegicus [1]): -16.8%

Oc1cc(O)cc(/C=C/c2ccc(O)c(O)c2)c1
Activity (Rattus norvegicus [1]): -35.4%

CN1C(=O)CN=C(c2ccccc2)c2cc(Cl)ccc21
Activity (Rattus norvegicus [2]): 231%

C(=C\c1ccccc1)/c1ccccc1
Activity (Rattus norvegicus [1]): -11.3%

Oc1ccc(CCc2cc(O)cc(O)c2)cc1
Activity (Rattus norvegicus [1]): 162%

COc1cc(O)cc(/C=C\c2cccc(O)c2)c1
Activity (Rattus norvegicus [3]): Dose-dependent effect | EC50 [4]: 176 µM | Activity (Rattus norvegicus [1]): 192% | Activity (Rattus norvegicus [5]): inactive | Imax (Rattus norvegicus [6]): 787%

C(=C/c1ccccc1)/c1ccccc1
Activity (Rattus norvegicus [1]): 12.6%

c1ccc(CC(c2ccccc2)c2ccccc2)cc1
Activity (Rattus norvegicus [1]): 51.6%

COc1ccc(/C=C/c2ccccc2F)cc1
Activity (Rattus norvegicus [1]): -22.9%

COc1ccc(CCc2ccc(OC)cc2)cc1
Activity (Rattus norvegicus [1]): -20.9%

COc1cc(CCc2ccc(OC)c(OC)c2)cc(OC)c1
Activity (Rattus norvegicus [3]): Dose-dependent effect | EC50 [4]: 20.2 µM | Activity (Rattus norvegicus [1]): 544% | Activity (Rattus norvegicus [5]): inactive | Imax (Rattus norvegicus [7]): 871%

CC(=O)Oc1ccc(CCc2cc(OC(C)=O)cc(OC(C)=O)c2)cc1
Activity (Rattus norvegicus [1]): 228%

CC(=O)Oc1ccc(/C=C/c2cc(OC(C)=O)cc(OC(C)=O)c2)cc1
Activity (Rattus norvegicus [1]): 123%

Oc1cc(O)cc(CCc2ccc(O)c(O)c2)c1
Activity (Rattus norvegicus [1]): 86.3%

c1ccc(CCc2ccccc2)cc1
Activity (Rattus norvegicus [1]): 8.3%

Br[C@H](c1ccccc1)[C@@H](Br)c1ccccc1
Activity (Rattus norvegicus [1]): -12.9%

Oc1cc(O)cc(/C=C/c2ccc(O)cc2O)c1
Activity (Rattus norvegicus [1]): -19.7%

Oc1cc(O)cc(CCc2ccc(O)cc2O)c1
Activity (Rattus norvegicus [1]): 44.1%

COc1cc(/C=C/c2ccc(O)cc2)cc(OC)c1
Activity (Rattus norvegicus [1]): 212%
